The source made the active and inactive calls. No cut-off for these calls is given here.
What was measured:
[1] = target: T1, TGF-beta receptor type-1 (Rattus norvegicus) (UniProt P80204); assay: Inhibition of TGFbeta1 receptor in TGFbeta1-stimulated Sprague-Dawley rat cardiac fibroblasts assessed as reduction in fibronectin expression at 50 uM measured after 12 hrs by Western blot analysis
T1 sequence (whole entry): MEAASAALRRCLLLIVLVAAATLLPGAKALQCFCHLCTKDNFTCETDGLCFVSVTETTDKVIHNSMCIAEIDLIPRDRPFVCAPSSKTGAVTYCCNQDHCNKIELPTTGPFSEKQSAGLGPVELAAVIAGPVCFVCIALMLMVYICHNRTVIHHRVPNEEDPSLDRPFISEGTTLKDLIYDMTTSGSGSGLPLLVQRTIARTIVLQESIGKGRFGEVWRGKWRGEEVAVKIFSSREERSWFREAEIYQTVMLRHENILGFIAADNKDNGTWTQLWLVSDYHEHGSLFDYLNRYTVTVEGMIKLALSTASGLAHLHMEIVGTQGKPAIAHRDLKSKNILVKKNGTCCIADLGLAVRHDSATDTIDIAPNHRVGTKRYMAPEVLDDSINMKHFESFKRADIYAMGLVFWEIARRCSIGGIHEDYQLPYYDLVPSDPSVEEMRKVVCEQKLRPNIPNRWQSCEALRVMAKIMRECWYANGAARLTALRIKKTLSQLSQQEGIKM
Method in brief: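 Screen in primary rat cardiac fibroblasts: compounds at 50 µM or 10 µM given with 10 ng/mL TGFβ1 for 12 h. FN measured by Western blot with GAPDH loading control and densitometry. N=3 independent experiments.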

[2] = target: T1, TGF-beta receptor type-1 (Rattus norvegicus); assay: Inhibition of TGFbeta1 receptor in TGFbeta1-stimulated Sprague-Dawley rat cardiac fibroblasts assessed as reduction in alpha-SMA expression measured after 12 hrs by Western blot analysis
Method in brief: (§1)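 Primary rat cardiac fibroblasts (passages 2–4, 3×10^5 per well) treated with compound plus 10 ng/mL TGFβ1 for 12 h; tested at 2.5, 5 and 10 µM. Lysates run on 10% SDS-PAGE (30 µg protein), probed for FN, α-SMA and collagen I/III, and quantified by densitometry against GAPDH. N=3 independent experiments.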

[3] = target: T1, TGF-beta receptor type-1 (Rattus norvegicus); assay: Inhibition of TGFbeta1 receptor in TGFbeta1-stimulated Sprague-Dawley rat cardiac fibroblasts assessed as reduction in collagen 3 expression measured after 12 hrs by Western blot analysis; method in brief: as §1
[4] = target: T1, TGF-beta receptor type-1 (Rattus norvegicus); assay: Inhibition of TGFbeta1 receptor in TGFbeta1-stimulated Sprague-Dawley rat cardiac fibroblasts assessed as reduction in alpha-SMA mRNA expression at 2.5 to 10 uM measured after 12 hrs by qRT-PCR analysis
Method in brief: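 Primary rat cardiac fibroblasts (3×10^5 per well) treated with compound plus 10 ng/mL TGFβ1 for 12 h. Total RNA extracted and target transcripts measured by SYBR Green qRT-PCR, normalized to GAPDH.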

[5] = Effect on total Smad2 expression in TGFbeta1-stimulated Sprague-Dawley rat cardiac fibroblasts at 10 uM measured after 5 to 30 mins by Western blot analysis; assay type: ADME
Rattus norvegicus [6] = species: Rattus norvegicus; assay: Effect on TGFbeta1 receptor expression in TGFbeta1-stimulated Sprague-Dawley rat cardiac fibroblasts at 2.5 to 10 uM measured after 5 mins by Western blot analysis; assay type: functional
TGF-beta receptor type-1 = target: T2, TGF-beta receptor type-1 (Homo sapiens, UniProt P36897); assay: Inhibition of recombinant human N-terminal GST-tagged TGFbeta1 receptor (80 to end residues) expressed in baculovirus infected Sf9 insect cells using casein as substrate measured after 2 hrs by ADP-Glo assay
T2 sequence (P36897 whole entry): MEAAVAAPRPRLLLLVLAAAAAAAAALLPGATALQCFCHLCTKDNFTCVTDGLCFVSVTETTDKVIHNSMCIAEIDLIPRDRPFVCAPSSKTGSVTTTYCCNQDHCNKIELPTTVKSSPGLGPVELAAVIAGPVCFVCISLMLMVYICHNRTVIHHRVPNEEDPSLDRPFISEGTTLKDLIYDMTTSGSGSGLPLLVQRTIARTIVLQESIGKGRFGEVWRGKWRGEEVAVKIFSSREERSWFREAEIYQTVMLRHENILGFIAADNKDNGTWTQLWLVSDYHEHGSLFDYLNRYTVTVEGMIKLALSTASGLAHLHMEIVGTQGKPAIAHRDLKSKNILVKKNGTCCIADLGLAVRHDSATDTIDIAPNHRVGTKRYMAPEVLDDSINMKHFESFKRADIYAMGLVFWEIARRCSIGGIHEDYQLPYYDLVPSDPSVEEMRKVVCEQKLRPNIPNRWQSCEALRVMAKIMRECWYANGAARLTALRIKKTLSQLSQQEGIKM

Rattus norvegicus [7] = assay: Antifibrotic activity in abdominal aortic constriction Sprague-Dawley rat model of cardiac fibrosis assessed as decrease in heart fibronectin level at 5 mg/kg, ip administered once daily for 4 weeks measured post-last dose by immunohistochemical analysis relative to control; assay type: functional; parameters: scale not given: the % may be the effect or the level left
Method in brief: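 Male SD rats (200–250 g) with abdominal aortic constriction (suture tied over a 21-G probe above the renal arteries), under pentobarbital 30 mg/kg ip. Dosed ip daily for 4 weeks. Vehicle was saline with 0.5% DMSO and 5% Kolliphor HS 15. Groups: sham, AAC, AAC+nifedipine 10 mg/kg, n=8 each. Formalin-fixed paraffin sections 4 µm thick; FN and α-SMA by immunohistochemistry, collagen by Masson's trichrome; stained area measured.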

Rattus norvegicus [8] = assay: Antifibrotic activity in abdominal aortic constriction Sprague-Dawley rat model of cardiac fibrosis assessed as down regulation of fibronectin expression in heart at 5 mg/kg, ip administered once daily for 4 weeks measured post-last dose by Western blot analysis; assay type: functional, organism-based
Method in brief: (§2)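 AAC rats dosed ip daily for 4 weeks, n=8 per group. Hearts homogenized in lysis buffer with protease and phosphatase inhibitors and spun at 12,000 rpm for 30 min at 4 °C. Nuclear and cytoplasmic fractions prepared with a kit. Protein measured by BCA; 30 µg run on 10% SDS-PAGE, transferred to PVDF and immunoblotted; bands quantified by densitometry.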

Rattus norvegicus [9] = assay: Antifibrotic activity in abdominal aortic constriction Sprague-Dawley rat model of cardiac fibrosis assessed as reduction in Smad3 phosphorylation in heart at 5 mg/kg, ip administered once daily for 4 weeks measured post-last dose by Western blot analysis; assay type: functional, organism-based; method in brief: as §2
Rattus norvegicus [10] = assay: Antifibrotic activity in abdominal aortic constriction Sprague-Dawley rat model of cardiac fibrosis assessed as reduction in Smad2 phosphorylation in heart at 5 mg/kg, ip administered once daily for 4 weeks measured post-last dose by immunohistochemical analysis; assay type: functional, organism-based
Method in brief: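 AAC rats dosed ip daily for 4 weeks, n=8 per group. Phospho-Smad2/3 stained by immunohistochemistry on 4 µm paraffin heart sections. Stained area summed over 6 fields per rat for statistics.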

Rattus norvegicus [11] = assay: Antifibrotic activity in abdominal aortic constriction Sprague-Dawley rat model of cardiac fibrosis assessed as reduction in Smad3 nuclear translocation in heart at 5 mg/kg, ip administered once daily for 4 weeks measured post-last dose by Western blot analysis; assay type: functional, organism-based; method in brief: as §2
Rattus norvegicus [12] = assay: Antifibrotic activity in abdominal aortic constriction Sprague-Dawley rat model of cardiac fibrosis assessed as diastolic left ventricular internal diameter at 5 mg/kg, ip administered once daily for 4 weeks measured post-last dose by echocardiography (reference value: 7.60 +/- 0.63 mm); assay type: functional
Rattus norvegicus [13] = assay: Antifibrotic activity in abdominal aortic constriction Sprague-Dawley rat model of cardiac fibrosis assessed as systolic left ventricular internal diameter at 5 mg/kg, ip administered once daily for 4 weeks measured post-last dose by echocardiography (reference value: 3.99 +/- 0.41 mm); assay type: functional

fibronectin reduction (active/not active) [1]: Active
inhibition [2]: Dose-dependent effect
inhibition [3]: Dose-dependent effect
inhibition [4]: Active
IC50 (TGF-beta receptor type-1): 14.9 nM
Compound: C=C(C)[C@@H]1C/C=C(\C)C(=O)CCC2=C[C@@H]1OC2=O
Activity [5]: Non-Toxic
Activity (Rattus norvegicus [6]): inactive
Activity (Rattus norvegicus [7]): 90.7%
Activity (Rattus norvegicus [8]): Active
Activity (Rattus norvegicus [9]): Active
Activity (Rattus norvegicus [10]): Active
Activity (Rattus norvegicus [11]): Active
Activity (Rattus norvegicus [12]): 8.3 mm
Activity (Rattus norvegicus [13]): 4.74 mm
